Assay results published in ChEMBL document CHEMBL1158901, “Chemical constituents of Garcinia fusca: structure elucidation of eight new xanthones and their cancer chemopreventive activity” (J Nat Prod, 2003).

Assays:
[1] = test system: Raji; assay: TPA-induced EBV-early antigen activation in human Raji cells at 32 nmol after 48 hrs relative to TPA; conditions: human gammaherpesvirus 4
[2] = test system: Raji; assay: TPA-induced EBV-early antigen activation in human Raji cells at 16 nmol after 48 hrs relative to TPA; conditions: human gammaherpesvirus 4
[3] = test system: Raji; assay: TPA-induced EBV-early antigen activation in human Raji cells at 3.2 nmol after 48 hrs relative to TPA; conditions: human gammaherpesvirus 4
[4] = Cytotoxicity against human Raji cells assessed as cell viability at 16 nmol after 48 hrs by trypan blue assay; type: cell-based; conditions: read-out: Activity
Procedure, shortened: (§1)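 Raji cells grown to 10^6 cells/mL, pelleted and resuspended in RPMI 1640 with 10% FCS containing 4 mM n-butyric acid and 32 pmol TPA (20 ng/mL). Test compound added in DMSO at 32, 3.2 or 0.32 nmol (footnote also defines 16 nmol as 500 mol ratio). Incubated 48 h at 37 °C. Viable cells counted by Trypan Blue on a hemocytometer.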

[5] = test system: Raji; assay: TPA-induced EBV-early antigen activation in human Raji cells at 0.32 nmol after 48 hrs relative to TPA; conditions: human gammaherpesvirus 4
[6] = Cytotoxicity against human Raji cells assessed as cell viability at 32 nmol after 48 hrs by trypan blue assay; type: cell-based; conditions: read-out: Activity
Procedure, shortened: as §1

[7] = Cytotoxicity against human Raji cells assessed as cell viability at 0.32 nmol after 48 hrs by trypan blue assay; type: cell-based; conditions: read-out: Activity
Procedure, shortened: as §1

[8] = Cytotoxicity against human Raji cells assessed as cell viability at 3.2 nmol after 48 hrs by trypan blue assay; type: cell-based; conditions: read-out: Activity
Procedure, shortened: as §1

[9] = Inhibition of TPA-induced EBV-early antigen activation in human Raji cells per 32 pmol TPA after 48 hrs; type: cell-based, human gammaherpesvirus 4
Procedure, shortened: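 EBV-EA induction in Raji cells by 4 mM n-butyric acid plus 32 pmol TPA in RPMI 1640/10% FCS, 37 °C for 48 h, with compound at mol ratios to TPA of 10 to 1000. EA-positive cells counted blind, ≥500 per assay, relative to TPA-only control. IC50 is the mol ratio to TPA giving 50% inhibition, estimated by probit transformation.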

IC50 [9] | SMILES | EBV-EA activation [1] | EBV-EA activation [2] | EBV-EA activation [3] | viability at 48 h, 16 nmol [4] | EBV-EA activation [5] | viability at 48 h, 32 nmol [6] | viability at 48 h, 0.32 nmol [7] | viability at 48 h, 3.2 nmol [8]
320 molar ratio | COc1c(O)cc2oc3cc(O)c(CC=C(C)C)c(O)c3c(=O)c2c1C/C=C(\C)CCC=C(C)C [COWANIN] | 0% | 33.6% | 71.6% | > 80% | 95.8% | 70% | > 80% | > 80%
398 molar ratio | COc1cc2c(=O)c3c(O)c(C/C=C(\C)CCC=C(C)C)c(O)cc3oc2cc1O [COWAXANTHONE] | 0% | 40.6% | 76.6% | > 80% | 97.5% | 70% | > 80% | > 80%
340 molar ratio | COc1c(O)cc2oc3cc(O)cc(O)c3c(=O)c2c1C/C=C(\C)CCC=C(C)C [RUBRAXANTHONE] | 0% | 39.5% | 74.1% | > 80% | 96.8% | 70% | > 80% | > 80%

Second part, the compound before the results:

SMILES | IC50 [9] | EBV-EA activation [1] | EBV-EA activation [2] | EBV-EA activation [3] | viability at 48 h, 16 nmol [4] | EBV-EA activation [5] | viability at 48 h, 32 nmol [6] | viability at 48 h, 0.32 nmol [7] | viability at 48 h, 3.2 nmol [8]
COc1cc2oc3cc(O)c(OC)c(CC=C(C)C)c3c(=O)c2c(O)c1CC=C(C)C | 270 molar ratio | 0% | 20.5% | 62.6% | > 80% | 90.4% | 70% | > 80% | > 80%
COc1c(O)c(CC=C(C)C)c2oc3cc(O)c(CC=C(C)C)c(O)c3c(=O)c2c1CC=C(C)C | 210 molar ratio | 0% | 16.3% | 59.2% | > 80% | 83.8% | 70% | > 80% | > 80%
CC1=C(/C=C/C(C)=C/C=C/C(C)=C/C=C/C=C(C)/C=C/C=C(C)/C=C/C2=C(C)CCCC2(C)C)C(C)(C)CCC1 [BETA CAROTENE] | 400 molar ratio | 9.1% | 34.3% | 82.7% |  | 100% |  |  | 
COc1c(O)cc2oc3cc(O)c(C/C=C(/C)CO)c(O)c3c(=O)c2c1C/C=C(\C)CCC=C(C)C [COWANOL] | 310 molar ratio | 0% | 30.5% | 69.6% | > 80% | 93.1% | 70% | > 80% | > 80%
COc1c(O)cc2oc3cc(O)c(CC=C(C)C)c(O)c3c(=O)c2c1CC=C(C)C [MANGOSTIN] | 220 molar ratio | 0% | 19.1% | 60% | > 80% | 89.2% | 70% | > 80% | > 80%
CC(C)=CCC/C(C)=C/Cc1c(O)c(O)cc2oc3cc(O)c(CC=C(C)C)c(O)c3c(=O)c12 [NORCOWANIN] | 315 molar ratio | 0% | 31.9% | 70.1% | > 80% | 94.2% | 70% | > 80% | > 80%
